Common to all, as to assay type: in vivo, human
A short description of data set [1]: Plasma insulin lispro pharmacokinetics after a single subcutaneous dose. The conditions noted are these: for median tmax: healthy Japanese men, single s.c. 0.3 U/kg, plasma, n = 36. In short, it runs like this: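 Venous blood drawn into K-EDTA tubes predose, then every 15–60 min over the 10 h clamp. Samples centrifuged within 20 min; plasma held at –60 to –80°C. Analysis by LC-MS/MS specific for lispro over endogenous insulin: protein precipitation plus solid-phase extraction, bovine insulin internal standard, C18 gradient at 40°C. Calibration was 1/x2-weighted linear over 100–8000 pg/mL. Noncompartmental parameters; log-values by mixed model, ratios back-transformed.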

The subject of data set [2] is healthy Japanese male subjects. In words: Safety and tolerability of single doses. To be noted: single s.c. 0.3 U/kg, healthy Japanese men; all TEAEs mild or moderate.
Data set [3] relates to healthy Japanese male subjects. In words: 10-hour euglycemic clamp. The conditions noted are these: ratio of geometric means, linear mixed effects model, n = 36, 95%CI. The method, boiled down:
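Randomized double-blind 2-period crossover, single s.c. 0.3 U/kg per period, 7–18 day washout. After ≥10 h overnight fast, baseline BG was the mean of readings at –30, –20, –10 and –1 min (clamp skipped if <70 mg/dL). BG measured every 1 min; 10% glucose infusion auto-adjusted to hold BG 5 mg/dL below baseline for 10 h. Body-weight-standardized GIR smoothed (LOESS, tension 0.06). Log-parameters analysed by mixed model (period, sequence, treatment fixed; subject random), back-transformed.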

Where [4] appears, read: ratio of geometric means, linear mixed effects model, n = 36, 90%CI.

“insulin lispro [Ly‐Lis‐Jp, reference compound]”: the median tmax in data set [1] was determined as 1 h. Further, the “Tolerability of single doses” value in data set [2] is listed as “well tolerated”.

Substance insulin lispro [SAR‐Lis] had a median tmax in data set [1] of 1 h. Also, in data set [1] (setting [4]), the “AUCinf, Mean Ratio SAR‐Lis/Ly‐Lis‐Jp, point estimate (90%CI)” value is recorded as 1.00 (0.97‐1.02); the “AUClast, Mean Ratio SAR‐Lis/Ly‐Lis‐Jp, point estimate (90%CI)” value is 1.00 (0.97‐1.02); the “Cmax, Mean Ratio SAR‐Lis/Ly‐Lis‐Jp, point estimate (90%CI)” value is 0.99 (0.93‐1.05); the “t1/2z, Mean Ratio SAR‐Lis/Ly‐Lis‐Jp, point estimate (90%CI)” value is given as 1.03 (0.96‐1.11). Also, in data set [3], the “GIRmax, Mean Ratio SAR‐Lis/Ly‐Lis‐Jp, point estimate (95%CI)” value is recorded as 1.07 (1.00‐1.15) and the “GIR‐AUC0‐10h, Mean Ratio SAR‐Lis/Ly‐Lis‐Jp, point estimate (95%CI)” value is reported as 1.07 (0.99‐1.15). The “Tolerability of single doses” value in data set [2] is given as “well tolerated”.

(Values after article PMC9305226 (Clinical Pharmacology in Drug Development, 2022).)
